Here are results for nine compounds from article PMC11000255 (Journal of the American Chemical Society, 2024).

The term pKa denotes the pH at which an ionisable group is half protonated. High values mean a weaker acid or stronger base, low ones a stronger acid or weaker base. For orientation: IC50 means the concentration that inhibits the measured activity by half. Higher therefore signals weaker potency in that assay.

Series [1] is classed as physicochemical. Particulars: excess of butylamine; for fold increased half-life / diminished rate compared to salicylaldehyde: vs salicylaldehyde.
For series [2] the following is noted: phenolic core of ubiquinol; cited from earlier work.
A further series is described as follows: ionization constants. The series is classed as physicochemical.
The target of series [3] is mitochondrial citrate synthase (CS) (Homo sapiens, UniProt O75390). Nature of the series: TMT18plex lysine ligandability profiling, CS. The following applies: MDA-MB-231 cells. The series is classed as binding. In outline:
(§1)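 Live MDA-MB-231 or MDA-MB-436 breast cancer cells were exposed to the test compound (100 µM, 8 h) or DMSO vehicle. Lysates (soluble and insoluble fractions) were chased with a desthiobiotin-tagged lysine-specific STP ester probe, trypsin-digested, streptavidin-enriched and quantified by TMTpro-18plex. Lysines had to be quantified in all biological triplicates and TMT channels. A lysine counted as liganded at ≥60% loss of probe enrichment relative to DMSO.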

The target in another series is R140Q-IDH2 (Homo sapiens, UniProt P48735, R140Q). Nature of the series: reductive activity. The series is classed as biochemical. The gist of the method: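 Lysates of HEK293T cells expressed recombinant R140Q-IDH2, alone or with K299R or K299R/K413R added. Lysate was preincubated with the test compound (single-point 100 µM, or a dose series; 2 h, 20 °C). 2-HG production from α-KG substrate (0.6 mM, 1 h, 25 °C) was measured.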
R140Q-IDH2, sequence (P48735 40-452 R140Q): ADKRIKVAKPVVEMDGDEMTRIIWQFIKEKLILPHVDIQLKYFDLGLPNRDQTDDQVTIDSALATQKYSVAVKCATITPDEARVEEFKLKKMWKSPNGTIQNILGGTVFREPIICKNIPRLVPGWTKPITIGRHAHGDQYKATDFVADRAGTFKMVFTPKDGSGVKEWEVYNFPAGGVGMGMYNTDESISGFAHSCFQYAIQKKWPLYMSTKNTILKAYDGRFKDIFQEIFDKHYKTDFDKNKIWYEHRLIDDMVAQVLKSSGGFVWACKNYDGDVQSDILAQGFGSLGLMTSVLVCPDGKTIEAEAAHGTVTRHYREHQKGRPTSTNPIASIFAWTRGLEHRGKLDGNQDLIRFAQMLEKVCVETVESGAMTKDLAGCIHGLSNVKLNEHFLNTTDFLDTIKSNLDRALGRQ

In another series the target is K373R-ABHD12 (Homo sapiens, UniProt Q8N2K0, K373R). Nature of the series: LC/MS-based LPS hydrolysis assay, K373R-ABHD12 in HEK293T cell lysates. The series is classed as biochemical. The gist of the method:
(§2)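 Recombinant ABHD12 (WT, S246A and K373 mutants) was expressed in HEK293T cells and used as cell lysate. Lysate was preincubated with the test compound (single-point 100 µM, or a dose series; 1 h, 37 °C), then given 17:1 LPS substrate (100 µM, 20 min, 37 °C).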

A further series concerns the target IDH2 (Homo sapiens, UniProt P48735). Description: immunoblotting analysis of IDH2 homodimerization. The gist of the method: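 Flag-tagged WT- and R140Q-IDH2, with K299 and K413 mutants, were recombinantly expressed in HEK293T cells. Lysates were treated with the test compound, and IDH2 homodimer formation was read by immunoblot.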
For a further series, the target named is T1, WT-ABHD12 (Homo sapiens, UniProt Q8N2K0).
T1 sequence (Q8N2K0 1-398): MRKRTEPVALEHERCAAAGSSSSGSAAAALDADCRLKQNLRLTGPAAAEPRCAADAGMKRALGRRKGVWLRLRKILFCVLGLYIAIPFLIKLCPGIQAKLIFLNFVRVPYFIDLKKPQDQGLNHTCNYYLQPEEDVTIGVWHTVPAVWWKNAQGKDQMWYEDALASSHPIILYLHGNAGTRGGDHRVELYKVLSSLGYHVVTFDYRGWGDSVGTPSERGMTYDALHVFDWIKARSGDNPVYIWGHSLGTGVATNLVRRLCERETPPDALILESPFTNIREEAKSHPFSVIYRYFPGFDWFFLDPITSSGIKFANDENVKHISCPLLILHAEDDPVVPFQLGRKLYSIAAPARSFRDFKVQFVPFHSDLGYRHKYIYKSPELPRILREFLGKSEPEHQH
Description: LC/MS-based LPS hydrolysis assay, WT-ABHD12 in HEK293T cell lysates. The series is classed as biochemical. The gist of the method: as §2

The test system of series [4] is MDA-MB-231 cells. Description: untargeted lipidomics profiling of treated cells. The series is classed as cell-based, human. The following applies: 100 μM, 8 h.
A further series concerns the target K678R-PFKM (Homo sapiens, UniProt P08237, K678R). Description: F6P phosphorylation assay, K678R-PFKM in HEK293T cell lysates. The series is classed as biochemical. In outline:
(§3)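 Epitope-tagged WT-PFKM or K678R-PFKM was recombinantly expressed in HEK293T cells and used as lysate. Lysate was preincubated with the test compound (single-point 100 µM, or a dose series; 2 h, 37 °C).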

Another series addresses transthyretin (TTR) (Homo sapiens, UniProt P02766). Description: TMT18plex lysine ligandability profiling, TTR. It counts as binding. The following applies: liganded = ≥60% reduction in probe enrichment; single meroterpenoid. In outline:
as §1

The next series addresses WT-PFKM (Homo sapiens, UniProt P08237). Nature of the series: F6P phosphorylation assay, WT-PFKM in HEK293T cell lysates. The series is classed as biochemical. In outline:
as §3

In the next series the target is K413R-IDH2 (Homo sapiens, UniProt P48735, K413R). Nature of the series: oxidative IDH2 activity, K413R-IDH2 in HEK293T cell lysates. It counts as biochemical. In outline:
(§4)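 HEK293T lysates expressed recombinant IDH2: WT, K299 mutants, K413R, or double K299R/K413R. Lysate was preincubated with the test compound (single-point 100 µM, or a dose series; 1 h, 37 °C). α-KG production from D-(+)-threo-isocitrate (1.3 mM, 1 h, 25 °C) was measured.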

In series [5] the target is T2, ABHD12 (Homo sapiens, UniProt Q8N2K0).
T2 sequence (Q8N2K0 1-398): T1 sequence (Q8N2K0 1-398)
Description: TMT18plex lysine ligandability profiling, ABHD12. It counts as binding. The following applies: both MDA-MB-231 and MDA-MB-436 cell lines. In outline:
as §1

A further series deals with WT-IDH2 (Homo sapiens, UniProt P48735). Description: oxidative IDH2 activity. It counts as biochemical. In outline: as §4
WT-IDH2, sequence (P48735 40-452): as the sequence (P48735 40-452 R140Q) above, with Q101R counted along it
Another series has as its target K299R-IDH2 (Homo sapiens, UniProt P48735, K299R). Nature of the series: oxidative IDH2 activity, K299R-IDH2 in HEK293T cell lysates. The series is classed as biochemical. The gist of the method:
as §4

A further series addresses K299R/K413R-IDH2 (Homo sapiens, UniProt P48735, K299R/K413R). Nature of the series: oxidative IDH2 activity, K299R/K413R-IDH2 in HEK293T cell lysates. It counts as biochemical.
The target of series [6] is T2, ABHD12. Description: immunoblot analysis of high-molecular-weight ABHD12 aggregates. Particulars: recombinant ABHD12, immunoblot. In outline:
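Flag-tagged WT and K373R ABHD12 expressed recombinantly in HEK293T cells; lysates treated with increasing test compound, then labeled with TAMRA-FP. Read-out by in-gel fluorescence plus Western blot, tracking monomeric and high-molecular-weight ABHD12 bands.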
For orientation: Immunoblotting shows a protein as a band on a membrane.

The target in another series is prohibitin-2 (PHB2) (Homo sapiens, UniProt Q99623). Nature of the series: TMT18plex lysine ligandability profiling, PHB2. Particulars: 100 μM, 8 h, breast cancer cells. The series is classed as binding. The gist of the method: as §1
prohibitin-2 (PHB2), sequence (Q99623 whole entry): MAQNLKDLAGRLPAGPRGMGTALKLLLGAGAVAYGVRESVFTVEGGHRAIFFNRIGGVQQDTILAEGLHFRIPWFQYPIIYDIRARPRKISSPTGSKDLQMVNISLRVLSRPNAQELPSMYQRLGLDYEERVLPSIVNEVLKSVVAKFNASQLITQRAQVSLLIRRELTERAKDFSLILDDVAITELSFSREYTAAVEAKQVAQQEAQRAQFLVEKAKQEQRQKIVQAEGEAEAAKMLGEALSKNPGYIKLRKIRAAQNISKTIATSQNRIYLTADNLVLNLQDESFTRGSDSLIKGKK
The next series concerns the target stathmin (STMN1) (Homo sapiens, UniProt P16949). Description: TMT18plex lysine ligandability profiling, STMN1. Particulars: 100 μM, 8 h, breast cancer cells. The series is classed as binding. In outline:
as §1

In another series the target is OCIAD2 (Homo sapiens, UniProt Q56VL3). Description: TMT18plex lysine ligandability profiling, OCIAD2. It counts as binding. The following applies: 100 μM, 8 h. In outline: as §1
OCIAD2, sequence (Q56VL3 whole entry): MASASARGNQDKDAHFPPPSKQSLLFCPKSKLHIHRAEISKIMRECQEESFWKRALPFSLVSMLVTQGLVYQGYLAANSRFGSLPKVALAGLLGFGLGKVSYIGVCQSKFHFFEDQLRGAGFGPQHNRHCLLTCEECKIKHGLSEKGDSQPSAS
Series [7] concerns MDA-MB-231 cells. Description: in-gel fluorescence profiling of clickable probes. The series is classed as cell-based, human. The following applies: in MDA-MB-231 cells.
In the next series the target is annexin A4 (ANXA4) (Homo sapiens, UniProt P09525). Nature of the series: TMT18plex lysine ligandability profiling, ANXA4. It counts as binding. Particulars: liganded = ≥60% reduction in probe enrichment; single meroterpenoid. In outline:
as §1

stathmin (STMN1), sequence (P16949 whole entry): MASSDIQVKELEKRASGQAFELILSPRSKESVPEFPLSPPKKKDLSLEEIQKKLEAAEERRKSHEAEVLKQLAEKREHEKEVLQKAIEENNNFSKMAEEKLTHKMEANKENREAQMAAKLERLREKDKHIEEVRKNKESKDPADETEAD
WT-PFKM, sequence (P08237 whole entry): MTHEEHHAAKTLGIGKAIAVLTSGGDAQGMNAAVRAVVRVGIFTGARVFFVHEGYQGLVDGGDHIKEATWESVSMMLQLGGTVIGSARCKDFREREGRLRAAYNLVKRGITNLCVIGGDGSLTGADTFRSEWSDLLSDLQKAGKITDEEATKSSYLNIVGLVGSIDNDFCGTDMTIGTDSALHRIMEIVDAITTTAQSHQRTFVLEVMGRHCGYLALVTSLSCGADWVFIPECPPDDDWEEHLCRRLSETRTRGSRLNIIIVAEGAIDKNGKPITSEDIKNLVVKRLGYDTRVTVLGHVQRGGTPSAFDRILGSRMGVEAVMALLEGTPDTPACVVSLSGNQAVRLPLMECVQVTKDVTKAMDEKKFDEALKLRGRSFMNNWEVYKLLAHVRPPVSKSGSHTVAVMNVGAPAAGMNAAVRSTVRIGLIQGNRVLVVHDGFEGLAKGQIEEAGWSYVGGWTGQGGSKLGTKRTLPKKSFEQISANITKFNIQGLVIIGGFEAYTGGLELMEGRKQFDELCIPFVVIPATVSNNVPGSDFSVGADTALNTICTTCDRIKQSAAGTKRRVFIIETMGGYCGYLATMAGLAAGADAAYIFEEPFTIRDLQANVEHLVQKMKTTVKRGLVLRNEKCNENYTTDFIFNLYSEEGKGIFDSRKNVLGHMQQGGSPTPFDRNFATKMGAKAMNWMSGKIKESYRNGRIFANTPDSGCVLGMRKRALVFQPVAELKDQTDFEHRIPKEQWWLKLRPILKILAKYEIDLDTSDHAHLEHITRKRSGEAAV
K299R/K413R-IDH2, sequence (P48735 40-452 K299R/K413R): as the sequence (P48735 40-452 R140Q) above, with Q101R, K260R, K374R counted along it
K678R-PFKM, sequence (P08237 whole entry K678R): as the sequence (P08237 whole entry) above, with K678R counted along it
annexin A4 (ANXA4), sequence (P09525 whole entry): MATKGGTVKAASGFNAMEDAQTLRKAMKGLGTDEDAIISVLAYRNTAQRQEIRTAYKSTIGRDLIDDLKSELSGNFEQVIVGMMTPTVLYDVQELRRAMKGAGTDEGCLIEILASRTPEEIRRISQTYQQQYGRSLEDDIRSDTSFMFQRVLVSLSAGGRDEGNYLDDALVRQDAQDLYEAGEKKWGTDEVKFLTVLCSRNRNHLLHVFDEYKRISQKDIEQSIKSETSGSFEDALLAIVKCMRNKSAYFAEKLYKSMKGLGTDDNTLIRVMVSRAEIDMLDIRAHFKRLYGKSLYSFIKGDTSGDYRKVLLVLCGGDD
K373R-ABHD12, sequence (Q8N2K0 whole entry K373R): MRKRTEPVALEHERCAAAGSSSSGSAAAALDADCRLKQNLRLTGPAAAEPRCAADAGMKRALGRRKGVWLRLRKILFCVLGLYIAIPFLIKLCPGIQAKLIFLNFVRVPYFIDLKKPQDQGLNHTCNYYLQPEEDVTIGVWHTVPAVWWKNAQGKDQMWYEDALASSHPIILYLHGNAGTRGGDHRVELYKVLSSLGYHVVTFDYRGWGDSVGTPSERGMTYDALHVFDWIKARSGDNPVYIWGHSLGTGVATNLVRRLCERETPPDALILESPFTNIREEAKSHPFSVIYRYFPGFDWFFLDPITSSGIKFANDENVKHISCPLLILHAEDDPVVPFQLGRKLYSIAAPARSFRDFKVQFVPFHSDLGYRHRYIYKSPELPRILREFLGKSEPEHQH
K299R-IDH2, sequence (P48735 40-452 K299R): as the sequence (P48735 40-452 R140Q) above, with Q101R, K260R counted along it
IDH2, sequence (P48735 40-452): as the sequence (P48735 40-452 R140Q) above, with Q101R counted along it
mitochondrial citrate synthase (CS), sequence (O75390 28-466): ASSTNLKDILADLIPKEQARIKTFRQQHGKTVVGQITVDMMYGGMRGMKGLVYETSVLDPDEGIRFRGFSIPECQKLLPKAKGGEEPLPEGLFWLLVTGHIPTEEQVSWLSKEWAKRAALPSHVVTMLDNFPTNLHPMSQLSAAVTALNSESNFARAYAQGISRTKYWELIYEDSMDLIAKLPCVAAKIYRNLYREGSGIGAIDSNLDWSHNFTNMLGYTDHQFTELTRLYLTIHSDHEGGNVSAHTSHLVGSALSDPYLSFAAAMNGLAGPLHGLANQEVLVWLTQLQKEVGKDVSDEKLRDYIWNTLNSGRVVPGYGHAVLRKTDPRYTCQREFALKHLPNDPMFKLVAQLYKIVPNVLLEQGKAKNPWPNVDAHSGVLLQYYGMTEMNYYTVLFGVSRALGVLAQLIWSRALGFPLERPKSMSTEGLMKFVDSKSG
K413R-IDH2, sequence (P48735 40-452 K413R): as the sequence (P48735 40-452 R140Q) above, with Q101R, K374R counted along it

Regarding `O=Cc1ccccc1` [benzaldehyde], the “fold increased half-life / diminished rate compared to salicylaldehyde” value in series [1] is given as 10 fold.
In the case of `O=Cc1c(O)cc(O)cc1O` [phloroglucinaldehyde], in [1], the “fold increased half-life / diminished rate compared to salicylaldehyde” value amounted to 80 fold.
Turning to `COc1c(O)c(C)c(C/C=C(\C)CC/C=C(\C)CC/C=C(\C)CC/C=C(\C)CC/C=C(\C)CC/C=C(\C)CC/C=C(\C)CC/C=C(\C)CC/C=C(\C)CCC=C(C)C)c(O)c1OC` [ubiquinol], in series [2], the “calculated pKa1” value is 5.31 and the “calculated pKa2” value was 10.86.
As to `Cc1c(O)c(C=O)c(O)c(C(=O)CC(C)C)c1O` [grandinol], the pKa in the series “ionization constants” amounted to 10.9. Also, the “fold diminished rate compared to jensenone” value in series [1] (vs jensenone) turned out to be 30 fold.
`CC(C)CC(=O)c1c(O)c(C=O)c2c(c1O)CC[C@@]1(CC[C@H]3C[C@@H]1C3(C)C)O2` [(−)-euglobal-G3]: the “engagement of K76 in CS” value in series [3] is reported as “exclusively targeted”.
As to `CC(C)CC(=O)c1c(O)c(C=O)c(O)c(C=O)c1O` [jensenone], the IC50 is 26.2 µM at R140Q-IDH2; 45.7 µM on K373R-ABHD12; 32.6 µM on WT-ABHD12; > 100 µM against K678R-PFKM; 10.8 µM against WT-PFKM; 21.4 µM against K413R-IDH2. Moreover, the IC50 on WT-IDH2 is 20.9 µM; against K299R-IDH2 it was 29.8 µM; at K299R/K413R-IDH2, > 100 µM. Further, the “effect on reductive activity (2-HG production)” value on R140Q-IDH2 (100 μM, 2 h, 20 °C) is on record as “fully abolished the reductive activity”. Moreover, at IDH2, the IDH2 homodimerization result was “unexpected induction of IDH2 homodimerization”. Moreover, the “residual ABHD12 LPS hydrolysis activity” value at WT-ABHD12 (100 μM, 1 h, 37 °C, 17:1 LPS substrate) was 23%. The “levels of monoacylglycerophosphoserine LPS(18:0)” value with MDA-MB-231 cells [4] was “significantly elevated levels”. Moreover, the “levels of stearic acid FA(18:0)” value with MDA-MB-231 cells [4] is “concurrent reduction”. Also, the pKa in “ionization constants” stood at 10.5. On transthyretin (TTR), the “engagement of K35 in TTR” value is listed as “selectively engaged”. Further, the “inhibitory effect on catalytic activity of PFKM” value on WT-PFKM (100 μM, 2 h, 37 °C, among the meroterpenoids assessed) is reported as “most pronounced inhibitory effects”. In addition, on ABHD12 [5], the “ligandability of K373 in ABHD12” value was 76%. The “effect on IDH2 oxidative activity” value at WT-IDH2 (100 μM, 1 h, 37 °C) is “complete functional inhibition”. The “oxidative activity following treatment” value on K299R/K413R-IDH2 (double mutant K299R/K413R-IDH2, 100 μM, 1 h, 20 °C) is reported as “essentially preserved its oxidative activity”. Moreover, the “formation of high-molecular-weight ABHD12 aggregates” value at ABHD12 [6] is “marked reduction in the monomeric form of ABHD12 and a concomitant increase in high-molecular-weight ABHD12 aggregates”.
`CC(C)CC(=O)c1c(O)c(C=O)c2c(c1O)C[C@H]1C[C@H]3C[C@H](C3(C)C)[C@@]1(C)O2` [(−)-euglobal-G2]: the “ligandability of K24 in PHB2” value on prohibitin-2 (PHB2) is 61%. Further, the “ligandability of K128 in STMN1” value on stathmin (STMN1) is reported as 11%.
With (+)-euglobal-G2, the results for the “ligandability of K99 in OCIAD2” value at OCIAD2 (MDA-MB-231 cells) and at OCIAD2 (MDA-MB-436 cells) were 92% and 49%, respectively. Also, the “ligandability of K24 in PHB2” value on prohibitin-2 (PHB2) was 26%. Moreover, the “ligandability of K128 in STMN1” value on stathmin (STMN1) was determined as 67%.
In the case of `CC(C)CC(=O)c1c(O)c(C=O)c(O)c2c1O[C@@]1(CC2)CC[C@H]2C[C@@H]1C2(C)C` [(−)-euglobal-G4], the “competitive blockade of azide probe (−)-11 labeling” value with MDA-MB-231 cells [7] was “blockade of probe (−)-11 labeling for a subset of protein targets in a dose-dependent manner”. Further, the “engagement of K246 in ANXA4” value at annexin A4 (ANXA4) was “exclusively targeted”.
